Laboratory results as given in ChEMBL document CHEMBL3272299, “Antineoplastic agents. 1. N-Protected vinyl, 1,2-dihaloethyl, and cyanomethyl esters of phenylalanine” (J Med Chem, 1977).
The source made the active and inactive calls. The calls are words filed in the database; no cut-off is given here.

Columns and labels:
Ehrlich [1] = test: Antitumor activity against mouse EAC allografted in CF1 mouse assessed as tumor volume at 33 mg/kg/day measured on day 7; type: functional
Ehrlich [2] = test: Antitumor activity against mouse EAC allografted in CF1 mouse assessed as inhibition of tumor growth at 33 mg/kg/day measured on day 7; type: functional; conditions: 168 h
[3] = Acute toxicity in CF1 mouse; type: organism-based; conditions: in vivo
Ehrlich [4] = test: Antitumor activity against mouse EAC allografted in CF1 mouse assessed as host survival at 33 mg/kg/day measured on day 7; type: functional, organism-based
[5] = Chemical stability of the compound assessed as optical rotation; type: physicochemical
[6] = Chemical stability of the compound by TLC analysis; type: physicochemical
W256 [7] = test: Antitumor activity against rat Walker 256 cells allografted in Sprague-Dawley rat assessed as tumor growth inhibition at 2.5 mg/kg, ip qd relative to control; type: functional; conditions: route intraperitoneal
W256 [8] = test: Antitumor activity against rat Walker 256 cells allografted in Sprague-Dawley rat assessed as host survival days at 2.5 mg/kg, ip qd; type: functional; conditions: route intraperitoneal
Outline: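 Walker 256 ascites cells were implanted ip into male Sprague-Dawley rats (75 ± 10 g). Compound in 0.05% Tween-water was given ip at 2.5 mg/kg/day, and the day of death was recorded. T/C was calculated from the mean survival time per group according to the NIH protocol. Melphalan served as the internal standard.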

P388 [9] = test: Antitumor activity against mouse P388 cells allografted in DBA/2 mouse assessed as tumor growth inhibition at 20 mg/kg, ip qd relative to control; type: functional; conditions: route intraperitoneal
P388 [10] = test: Antitumor activity against mouse P388 cells allografted in DBA/2 mouse assessed as host survival at 20 mg/kg, ip qd; type: functional; conditions: route intraperitoneal
Outline: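 P388 leukaemia cells were implanted on day 0 in male DBA/2 mice (20 g). Compound was dosed ip at 20 mg/kg/day. T/C survival values were calculated according to the NIH protocol. 5-Fluorouracil served as the internal standard.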

| Structure (SMILES) | Activity (Ehrlich [1]) [mL] | inhibition in vivo at 33 mg/kg/day (Ehrlich [2]) [%] | LD50 [3] [µmol/kg] | Survival (Ehrlich [4]) | Stability [5] | Stability [6] | T/C (W256 [7]) | Survival (W256 [8]) [days] | T/C (P388 [9]) | Survival (P388 [10]) [days] |
| --- | --- | --- | --- | --- | --- | --- | --- | --- | --- | --- |
| O=C(/C=C/c1ccccc1)N[C@@H](Cc1ccccc1)C(=O)O | 2.1 | 58 | 740 | Active |  |  |  |  |  |  |
| CCOC(=O)[C@H](Cc1ccccc1)NC(=O)OCc1ccccc1 | 1.5 | 57 | 1530 | Active |  |  |  |  |  |  |
| N#CCOC(=O)[C@H](Cc1ccccc1)NC(=O)[C@H](Cc1ccccc1)NC(=O)OCc1ccccc1 | 1.5 | 52 |  | Active | Stable | Stable |  |  |  |  |
| N#CCOC(=O)[C@@H](Cc1ccccc1)NC(=O)OCc1ccccc1 | 1 | 72 | 80 |  | Stable | Stable |  |  |  |  |
| C=COC(=O)[C@H](Cc1ccccc1)NS(=O)(=O)c1ccc(C)cc1 | 3.8 | 56.8 |  |  | Stable | Stable |  |  |  |  |
| O=Cc1ccccc1 [BENZALDEHYDE] | 0.8 | 69 |  | Active |  |  |  |  |  |  |
| O=C(NC(Cc1ccccc1)C(=O)O)OCc1ccccc1 (racemic) | 2.6 | 52 |  |  |  |  |  |  |  |  |
| C=COC(=O)[C@@H](Cc1ccccc1)NC(=O)OCc1ccccc1 | 3.6 | 36 | 1540 | Active | Stable | Stable |  |  |  |  |
| O=C(N[C@@H](Cc1ccccc1)C(=O)OC(Cl)CCl)OCc1ccccc1 (stereo partly drawn) | 0.8 | 93 | 1260 | Active |  |  |  |  |  |  |
| O=C(O)CCCc1ccc(N(CCCl)CCCl)cc1 [CHLORAMBUCIL] |  |  | 61 |  |  |  |  |  |  |  |
| CC(=O)N[C@@H](Cc1ccccc1)C(=O)OCC#N | 3.9 | 16 |  | Active | Stable | Stable |  |  |  |  |
| Cc1ccc(S(=O)(=O)N[C@@H](Cc2ccccc2)C(=O)C(=O)CCl)cc1 | 0.01 | 100 | 210 |  |  |  |  |  |  |  |
| C=COC(=O)[C@H](Cc1ccccc1)NC(=O)[C@H](Cc1ccccc1)NC(=O)OCc1ccccc1 | 2.1 | 43 |  |  | Stable | Stable |  |  |  |  |
| C=COC(=O)[C@H](Cc1ccccc1)NC(=O)c1ccccc1 | 2.1 | 56.8 |  | Active | Stable | Stable |  |  |  |  |
| Cc1ccc(S(=O)(=O)N[C@@H](Cc2ccccc2)C(=O)O)cc1 | 0.5 | 84 |  | Active |  |  |  |  |  |  |
| C=CCOC(=O)C(Cc1ccccc1)NC(=O)OCc1ccccc1 (racemic) | 0.6 | 71 |  | Active | Stable | Stable |  |  |  |  |
| N[C@@H](Cc1ccc(N(CCCl)CCCl)cc1)C(=O)O [MELPHALAN] | 0.1 | 99 |  | Active |  |  | 305 | 23 |  |  |
| O=C(N[C@@H](Cc1ccccc1)C(=O)O)OCc1ccccc1 | 0.6 | 75 | 840 | Active |  |  |  |  |  |  |

| Structure (SMILES) | Activity (Ehrlich [1]) [mL] | inhibition in vivo at 33 mg/kg/day (Ehrlich [2]) [%] | LD50 [3] [µmol/kg] | Survival (Ehrlich [4]) | Stability [5] | Stability [6] | T/C (W256 [7]) | Survival (W256 [8]) [days] | T/C (P388 [9]) | Survival (P388 [10]) [days] |
| --- | --- | --- | --- | --- | --- | --- | --- | --- | --- | --- |
| N#CCOC(=O)[C@H](Cc1ccccc1)NC(=O)c1ccccc1 | 1.8 | 47 | 360 |  | Stable | Stable |  |  |  |  |
| C#CCN[C@@H](Cc1ccccc1)C(=O)OCC | 3.7 | 16 |  | Active |  |  |  |  |  |  |
| C=COC(=O)[C@@H](N)Cc1ccccc1.Cl | 2.2 | 41 |  |  | Stable | Stable |  |  |  |  |
| O=C(N[C@H](Cc1ccccc1)C(=O)O)OCc1ccccc1 | 4.3 | 0 |  | Active |  |  |  |  |  |  |
| N#CCOC(=O)C(Cc1ccccc1)NC(=O)OCc1ccccc1 (racemic) | 0.4 | 86 | 760 | Active | Stable | Stable |  |  |  |  |
| N[C@H](CO)Cc1ccccc1 [L-PHENYLALANINOL] | 0.6 | 92 | 500 |  |  |  |  |  |  |  |
| O=C(N[C@@H](Cc1ccccc1)C(=O)OC(Br)CBr)OCc1ccccc1 (stereo partly drawn) | 0 | 100 | 150 | Active |  |  | 305 | 23 | 83 | 6.7 |
| O=C(N[C@@H](Cc1ccccc1)C(=O)O)c1ccccc1 | 1.3 | 73 |  | Active |  |  |  |  |  |  |
| O=C(N[C@@H](Cc1ccccc1)C(=O)N[C@@H](Cc1ccccc1)C(=O)OC(Br)CBr)OCc1ccccc1 (stereo partly drawn) | 0.2 | 92 | 780 | Active |  |  |  |  |  |  |
| Cl.N#CCOC(=O)[C@@H](N)Cc1ccccc1 | 2.5 | 9 |  |  | Stable | Stable |  |  |  |  |
| C=CCOC(=O)[C@H](Cc1ccccc1)NC(=O)OCc1ccccc1 | 2.6 | 24 |  | Active | Stable | Stable |  |  |  |  |
| Sc1ncnc2nc[nH]c12 [MERCAPTOPURINE ANHYDROUS] | 0.7 | 99.6 |  | Active |  |  |  |  | 148 | 12 |
| C#CCOC(=O)[C@H](Cc1ccccc1)NC(=O)OCc1ccccc1 | 3.3 | 54 |  |  |  |  |  |  |  |  |
| O=C(N[C@H](CO)Cc1ccccc1)OCc1ccccc1 | 1.3 | 55 |  | Active |  |  |  |  |  |  |
| C=COC(=O)C(Cc1ccccc1)NC(=O)OCc1ccccc1 (racemic) | 1.3 | 58 | 1540 | Active | Stable | Stable |  |  |  |  |
| C=COC[C@H](Cc1ccccc1)NC(=O)OCc1ccccc1 | 1.4 | 47 |  |  | Stable | Stable |  |  |  |  |
| CCOC(=O)[C@H](Cc1ccccc1)NC(=O)/C=C/c1ccccc1 | 5 | 0 |  | Active |  |  |  |  |  |  |
| N#CCOC(=O)[C@H](Cc1ccccc1)NC(=O)/C=C/c1ccccc1 | 2.8 | 27 |  | Active | Stable | Stable |  |  |  |  |
